# Source: PubChem BioAssay AID588817 (The Scripps Research Institute Molecular Screening Center, 2011)
# Activity calls are given as the source filed them.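 Rule for the calls: active = compounds cutting probe labeling of the enzyme in cells by at least 50% at 0.1 µM; inactive = under 50% inhibition at that dose.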
# Target: Platelet-activating factor acetylhydrolase (Mus musculus) (UniProt Q60963)
# Test: in situ blockade of mouse pPAFAH activity – cell-based, gel-based competitive ABPP, fluorescence, late-stage follow-up (AID 588817)
# Settings: HEK293T overexpressing mouse pPAFAH, 4 h; at 10 µM (top of the series)
# Method in brief: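 Test system: HEK293T cells transiently overexpressing mouse pPAFAH, treated in situ | Quantity: Lysate fractions at 1 mg/mL protein | Also added: 1 µM FP-Rh probe | Times: 4 h compound treatment, 30 min probe labelling, 37 °C | Detection: in-gel fluorescence of FP-Rh-labelled pPAFAH band, integrated optical density | Benchmarks: DMSO high control, blank-gel background low control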
# Sequence of Platelet-activating factor acetylhydrolase (Mus musculus) (Q60963 whole entry, looked up): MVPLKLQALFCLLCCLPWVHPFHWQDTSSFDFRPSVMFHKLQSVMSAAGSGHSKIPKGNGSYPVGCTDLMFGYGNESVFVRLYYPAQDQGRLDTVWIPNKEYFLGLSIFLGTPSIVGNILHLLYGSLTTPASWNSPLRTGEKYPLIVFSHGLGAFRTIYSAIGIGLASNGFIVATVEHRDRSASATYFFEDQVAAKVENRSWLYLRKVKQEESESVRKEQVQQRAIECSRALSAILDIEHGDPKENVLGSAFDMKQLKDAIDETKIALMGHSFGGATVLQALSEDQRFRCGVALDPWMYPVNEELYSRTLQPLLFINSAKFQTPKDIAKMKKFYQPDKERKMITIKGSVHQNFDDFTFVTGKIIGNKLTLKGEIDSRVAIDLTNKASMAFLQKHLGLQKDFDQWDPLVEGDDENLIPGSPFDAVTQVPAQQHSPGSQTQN
structure (smiles),measurement,value
Cc1cc(N2CCN(C(=O)Oc3ccc(-c4ccccc4)cn3)CC2)c2ccccc2n1,inhibition,100% (active)
